Published values gathered from unrelated publications.
Protocols differ between the studies behind these lines.
MAP4K5: Mitogen-activated protein kinase kinase kinase kinase 5 (MAP4K5, Homo sapiens, UniProt Q9Y4K4)
CTSL: Procathepsin L (CTSL, Homo sapiens, UniProt P07711)
XDH: Xanthine dehydrogenase/oxidase (XDH, Bos taurus, UniProt P80457)

| SMILES | target | assay | setting | inhibition |
| --- | --- | --- | --- | --- |
| C#Cc1n[nH]c2c(-c3cn([C@@H](C)c4ccccc4)c(=O)[nH]c3=O)cc(F)cc12 | Protein kinase C theta type (PRKCQ, Homo sapiens, UniProt Q04759) | enzyme activity, inhibitor | 0.1 µM | 10.2% |
| Cn1cc(-c2cc(F)cc(N3CCn4c(cc5c4CCCC5)C3=O)c2CO)cc(Nc2ccc(N3CCN(C4COC4)CC3)cn2)c1=O | MAP4K5 | enzyme activity, inhibitor | 0.1 µM | 3% |
| COc1cc(Nc2ncc(F)c(Nc3ccc4c(n3)NC(=O)C(C)(C)O4)n2)cc(OC)c1OC | MAP4K5 | binding, competition with immobilised ligand | 10 µM | 16% |
| Cn1cc(-c2cccc(N3CCc4c(sc5c4CC(C)(C)C5)C3=O)c2CO)cc(Nc2ccncn2)c1=O | Platelet-derived growth factor receptor alpha (PDGFRA, Homo sapiens, UniProt P16234) | enzyme activity, inhibitor | 1 µM | 5% |
| C#Cc1n[nH]c2c(-c3cn(C(C)c4ccccn4)c(=O)[nH]c3=O)cc(F)cc12 (stereo not drawn) | Tyrosine-protein kinase Blk (BLK, Homo sapiens, UniProt P51451) | enzyme activity, inhibitor | 1 µM | 3.1% |
| O=C(Oc1cncc(Cl)c1)c1cc2c(Cl)cc(Cl)cc2[nH]1 | CTSL | enzyme activity, inhibitor | 10 µM | 14% |
| CC(C)Cn1cnc2c(N)nc3ccccc3c21 | Alpha-1B adrenergic receptor (Adra1b, Rattus norvegicus, UniProt P15823) | ligand displacement, radioligand | 10 µM | 40% |
| CN(C(=O)[C@H](Cc1ccccc1)NC(=O)[C@@H](NC(=O)OCc1ccccc1)C(C)(C)C)N(C#N)CCC(N)=O | CTSL | enzyme activity, inhibitor | 50 µM | 99% |
| CC(C)C[C@H](NC(=O)[C@H]1O[C@@H]1C(=O)O)C(=O)NCCCCN=C(N)N | CTSL | enzyme activity, inhibitor | 5 nM | 39% |
| NC(=O)Cc1ccccc1 | XDH | enzyme activity, inhibitor, absorbance | 200 µg/mL | 17.1% |
| CCOC(=O)c1ccc(OC(=O)CCCCCNC(=N)N)cc1 | CTSL | enzyme activity, inhibitor | 10 µM | 0% |
| c1ccc(C(NCCNC(c2ccccc2)c2ccccc2)c2ccccc2)cc1 | XDH | enzyme activity, inhibitor | 10 µM | 5% |
